Experimental findings from ChEMBL document CHEMBL1146898, “Synthesis and immunostimulatory activity of 8-substituted amino 9-benzyladenines as potent Toll-like receptor 7 agonists” (Bioorg Med Chem Lett, 2006) are described below.

Test [1] concerns PBMC. Put plainly: Induction of IFNalpha production in human PBMC at 1 uM. Type of test: functional. The gist of the method: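 Donor PBMC from blood bank isolated over Ficoll-Hypaque and kept in RPMI 1640 with 10% FBS, L-glutamine and penicillin/streptomycin. 10⁶ cells/well were stimulated with compound at single final concentration for 24 h (37 °C, 5% CO₂). Supernatant IFN-α was measured by Luminex multicytokine bead kit. Values are a composite across several healthy donors.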

Test [2] concerns PBMC. Put plainly: Maximal IFNalpha production in human PBMC at 10 uM. The test is classed as functional. The procedure, abridged: (§1)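 Ficoll-Hypaque-isolated human PBMC were held in RPMI 1640 with 10% FBS, L-glutamine and pen/strep, 10⁶ cells/well. They were treated for 24 h with a compound dilution series going down to 10 nM. Supernatant IFN-α was read by Luminex bead assay. Data are a composite of three donors. EC₅₀ came from non-linear regression curve fit.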

Test [3] deals with Macrophage. Kind of test: Induction of TNFalpha production in macrophages of TLR7 knockout mouse. The test is classed as functional, cell-based.
Test [4] has as its system Macrophage. Kind of test: Induction of IL12 production in macrophages of TLR7 knockout mouse. The test is classed as functional, cell-based.
In test [5] the test system is PBMC. Kind of test: Induction of IFNalpha production in human PBMC. Type of test: functional, cell-based. The procedure, abridged: as §1
For test [6], the system named is Macrophage. Kind of test: Induction of IL6 production in macrophages of TLR7 knockout mouse. The test is classed as functional, cell-based.

The structures appear in SMILES notation. The source made the active and inactive calls. The rule behind the calls is not given here.

As to `CCOC(=O)Nc1nc2c(N)nc(OCCOC)nc2n1Cc1ccccc1`, in the test with PBMC [1], the Activity was 1.03 pg/mL.

In the test with PBMC [1], `CCCNc1nc2c(N)nc(OCCOC)nc2n1Cc1ccccc1` yielded an Activity of 8.8 pg/mL.

One may read the EC50 as the concentration needed to bring the measured effect to its halfway point. A lower EC50 goes with an effect from little substance. With `COCCOc1nc(N)c2nc(NCCO)n(Cc3ccccc3)c2n1`, the Activity with PBMC [2] turned out to be 168 pg/mL; with PBMC [1], 99.21 pg/mL. The result with Macrophage [3], in the test on Macrophage [4] and with Macrophage [6] was inactive. Further, the EC50 with PBMC [5] was 5.33 µM.

The molecule `COCCOc1nc(N)c2nc(NCCc3ccccc3)n(Cc3ccccc3)c2n1` had an Activity in the test on PBMC [1] of 1.33 pg/mL.

In the test with PBMC [2], `COCCOc1nc(N)c2nc(N)n(Cc3ccccc3)c2n1` returned an Activity of 132 pg/mL. The same molecule returned an EC50 in the test with PBMC [5] of more than 10 µM.

Regarding `COCCOc1nc(N)c2[nH]c(=O)n(Cc3ccccc3)c2n1`, the figures for the Activity in the test with PBMC [2] and in the test with PBMC [1] were 220 pg/mL and 418 pg/mL, respectively. The molecule also had an EC50 in the test on PBMC [5] of 0.14 µM.

Take `COCCOc1nc(N)c2nc(NCCCO)n(Cc3ccccc3)c2n1`: the Activity was determined as 206 pg/mL in the test with PBMC [2] and 113.18 pg/mL with PBMC [1]. Besides, the outcome with Macrophage [3], in the test on Macrophage [4] and in the test with Macrophage [6] was inactive. A half-maximal effect in the test on PBMC [5] (EC50) was put at 3.2 µM.

As to `COCCOc1nc(N)c2nc(N(CCO)CCO)n(Cc3ccccc3)c2n1`, the Activity in the test on PBMC [1] came to 0.82 pg/mL.

On to `CCNc1nc2c(N)nc(OCCOC)nc2n1Cc1ccccc1`, for which the values for the Activity in the test with PBMC [2] and in the test on PBMC [1] were 141 pg/mL and 80.3 pg/mL, respectively. Further, the outcome with Macrophage [3], in the test on Macrophage [4] and in the test on Macrophage [6] was inactive. It took 4.42 µM to reach a half-maximal effect in the test on PBMC [5] (EC50).

For the molecule `COCCOc1nc(N)c2nc(NCCN3CCOCC3)n(Cc3ccccc3)c2n1`, the Activity is 176 pg/mL in the test on PBMC [2] and 110.48 pg/mL with PBMC [1]. For the same molecule, the result with Macrophage [3], with Macrophage [4] and in the test on Macrophage [6] was inactive. For the same molecule, a half-maximal response with PBMC [5] (EC50) required 0.79 µM.

As for `COCCOc1nc(N)c2nc(N3CCOCC3)n(Cc3ccccc3)c2n1`, the Activity with PBMC [1] was 0.41 pg/mL.

In the case of `COCCOc1nc(N)c2nc(NN)n(Cc3ccccc3)c2n1`, in the test with PBMC [1], the Activity worked out at 0.21 pg/mL.

For the molecule `CCCCNc1nc2c(N)nc(OCCOC)nc2n1Cc1ccccc1`, in the test with PBMC [1], the Activity came to 0.73 pg/mL.
